# Results taken from ChEMBL document CHEMBL2040727, “Substituted thiazoles VI. Synthesis and antitumor activity of new 2-acetamido- and 2 or 3-propanamido-thiazole analogs” (2012).
# What was measured:
# Type in all cases: functional
# [1] = tested on: SK-MEL-5; test: Growth inhibition of human SK-MEL-5 cells at 10 uM after 48 hrs by coulter counter analysis; conditions: SK-MEL-5, 48 h, read-out: GI
# Outline: (§1)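 Single-dose NCI 60-line panel screen of test compounds. Cells grown in RPMI 1640 with 10% FBS. Compounds dissolved in DMSO, then diluted in phosphate buffer saline (final DMSO below 1%). Wells run in duplicate at 6 × 10⁴ cells/ml. Controls held PBS and DMSO at matching dilutions. Incubation 48 h at 37 °C under humidified 5% CO2. Cells diluted tenfold in saline and counted by Coulter counter. Percent growth inhibition taken from mean-graph of treated-cell growth.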
# [2] = tested on: KM12; test: Growth inhibition of human KM12 cells at 10 uM after 48 hrs by coulter counter analysis; conditions: KM12, 48 h, read-out: GI; outline: as §1
# [3] = tested on: ACHN; test: Growth inhibition of human ACHN cells at 10 uM after 48 hrs by coulter counter analysis; conditions: read-out: GI; outline: as §1
# [4] = tested on: SK-OV-3; test: Growth inhibition of human SKOV3 cells at 10 uM after 48 hrs by coulter counter analysis; conditions: SK-OV-3, 48 h, read-out: GI; outline: as §1
# [5] = tested on: SNB-75; test: Growth inhibition of human SNB75 cells at 10 uM after 48 hrs by coulter counter analysis; conditions: SNB-75, 48 h, read-out: GI
# Outline: (§2)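 Single-dose screen in the NCI 60 cell line panel. Cells grown in RPMI 1640 with 10% FBS. Compounds dissolved in DMSO and diluted in phosphate buffered saline, final DMSO under 1%. Duplicate wells seeded from culture at 6 × 10⁴ cells/ml. Incubated 48 h at 37 °C, humidified, 5% CO2. Cells diluted tenfold in saline and Coulter-counted. Percent growth inhibition computed against PBS/DMSO controls.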
# [6] = tested on: NCI-H522; test: Growth inhibition of human NCI-H522 cells at 10 uM after 48 hrs by coulter counter analysis; conditions: NCI-H522, 48 h, read-out: GI; outline: as §1
# [7] = tested on: OVCAR-5; test: Growth inhibition of human OVCAR5 cells at 10 uM after 48 hrs by coulter counter analysis; conditions: OVCAR-5, 48 h, read-out: GI; outline: as §1
# [8] = tested on: HCT-116; test: Growth inhibition of human HCT116 cells at 10 uM after 48 hrs by coulter counter analysis; conditions: HCT-116, 48 h, read-out: GI; outline: as §1
# [9] = tested on: OVCAR-4; test: Growth inhibition of human OVCAR4 cells at 10 uM after 48 hrs by coulter counter analysis; conditions: OVCAR-4, 48 h, read-out: GI; outline: as §1
# [10] = tested on: T47D; test: Growth inhibition of human T47D cells at 10 uM after 48 hrs by coulter counter analysis; conditions: read-out: GI; outline: as §2
# [11] = tested on: UACC-257; test: Growth inhibition of human UACC257 cells at 10 uM after 48 hrs by coulter counter analysis; conditions: UACC-257, 48 h, read-out: GI; outline: as §2
# [12] = tested on: HOP-62; test: Growth inhibition of human HOP62 cells at 10 uM after 48 hrs by coulter counter analysis; conditions: HOP-62, 48 h, read-out: GI; outline: as §1
# [13] = tested on: UACC-62; test: Growth inhibition of human UACC62 cells at 10 uM after 48 hrs by coulter counter analysis; conditions: UACC-62, 48 h, read-out: GI; outline: as §2
# [14] = tested on: M14; test: Growth inhibition of human M14 cells at 10 uM after 48 hrs by coulter counter analysis; conditions: M14, 48 h, read-out: GI; outline: as §1
# [15] = tested on: SF-295; test: Growth inhibition of human SF295 cells at 10 uM after 48 hrs by coulter counter analysis; conditions: SF-295, 48 h, read-out: GI; outline: as §1
# [16] = tested on: OVCAR-8; test: Growth inhibition of human OVCAR8 cells at 10 uM after 48 hrs by coulter counter analysis; conditions: OVCAR-8, 48 h, read-out: GI; outline: as §1
# [17] = tested on: MCF7; test: Growth inhibition of human MCF7 cells at 10 uM after 48 hrs by coulter counter analysis; conditions: MCF7, 48 h, read-out: GI; outline: as §1
# [18] = tested on: MDA-MB-231; test: Growth inhibition of human MDA-MB-231 cells at 10 uM after 48 hrs by coulter counter analysis; conditions: MDA-MB-231, 48 h, read-out: GI; outline: as §1
# [19] = tested on: NCI-H322M; test: Growth inhibition of human NCI-H322M cells at 10 uM after 48 hrs by coulter counter analysis; conditions: read-out: GI; outline: as §1
# [20] = tested on: MDA-MB-435; test: Growth inhibition of human MDA-MB-435 cells at 10 uM after 48 hrs by coulter counter analysis; conditions: MDA-MB-435, 48 h, read-out: GI; outline: as §1
# [21] = tested on: NCI-H226; test: Growth inhibition of human NCI-H226 cells at 10 uM after 48 hrs by coulter counter analysis; conditions: NCI-H226, 48 h, read-out: GI; outline: as §1
# [22] = tested on: SR; test: Growth inhibition of human SR cells at 10 uM after 48 hrs by coulter counter analysis; conditions: read-out: GI; outline: as §2
# [23] = tested on: TK-10; test: Growth inhibition of human TK10 cells at 10 uM after 48 hrs by coulter counter analysis; conditions: TK-10, 48 h, read-out: GI; outline: as §2
# [24] = tested on: MOLT-4; test: Growth inhibition of human MOLT4 cells at 10 uM after 48 hrs by coulter counter analysis; conditions: MOLT-4, 48 h, read-out: GI; outline: as §1
# [25] = tested on: SK-MEL-2; test: Growth inhibition of human SK-MEL-2 cells at 10 uM after 48 hrs by coulter counter analysis; conditions: SK-MEL-2, 48 h, read-out: GI; outline: as §1
# [26] = tested on: EKVX; test: Growth inhibition of human EKVX cells at 10 uM after 48 hrs by coulter counter analysis; conditions: read-out: GI; outline: as §1
# [27] = tested on: NCI-H23; test: Growth inhibition of human NCI-H23 cells at 10 uM after 48 hrs by coulter counter analysis; conditions: NCI-H23, 48 h, read-out: GI; outline: as §1
Compound,inhibition of growth at 10 µM [1],inhibition of growth at 10 µM [2],inhibition of growth at 10 µM [3],inhibition of growth at 10 µM [4],inhibition of growth at 10 µM [5],inhibition of growth at 10 µM [6],inhibition of growth at 10 µM [7],inhibition of growth at 10 µM [8],inhibition of growth at 10 µM [9],inhibition of growth at 10 µM [10],inhibition of growth at 10 µM [11],inhibition of growth at 10 µM [12],inhibition of growth at 10 µM [13],inhibition of growth at 10 µM [14],inhibition of growth at 10 µM [15],inhibition of growth at 10 µM [16],inhibition of growth at 10 µM [17],inhibition of growth at 10 µM [18],inhibition of growth at 10 µM [19],inhibition of growth at 10 µM [20],further results
CCOC(=O)c1sc(NC(=O)C(C)N(CC)CC)nc1C (stereo unspecified),< 10%,< 10%,< 10%,< 10%,16.4%,< 10%,< 10%,< 10%,< 10%,< 10%,< 10%,< 10%,< 10%,< 10%,< 10%,< 10%,< 10%,< 10%,< 10%,< 10%,inhibition of growth at 10 µM [21]: < 10%; inhibition of growth at 10 µM [22]: < 10%; inhibition of growth at 10 µM [23]: < 10%; inhibition of growth at 10 µM [24]: < 10%; inhibition of growth at 10 µM [25]: < 10%; inhibition of growth at 10 µM [26]: < 10%; inhibition of growth at 10 µM [27]: < 10%
CCOC(=O)c1sc(NC(=O)C(C)N2CCOCC2)nc1C (stereo unspecified),< 10%,< 10%,< 10%,< 10%,24.4%,< 10%,< 10%,< 10%,< 10%,< 10%,< 10%,< 10%,< 10%,< 10%,< 10%,< 10%,< 10%,< 10%,< 10%,< 10%,inhibition of growth at 10 µM [21]: < 10%; inhibition of growth at 10 µM [22]: < 10%; inhibition of growth at 10 µM [23]: < 10%; inhibition of growth at 10 µM [24]: < 10%; inhibition of growth at 10 µM [25]: < 10%; inhibition of growth at 10 µM [26]: < 10%; inhibition of growth at 10 µM [27]: < 10%
CC(C(=O)Nc1nccs1)N1CCN(C)CC1 (stereo unspecified),< 10%,< 10%,< 10%,< 10%,15.5%,< 10%,< 10%,< 10%,< 10%,< 10%,< 10%,< 10%,< 10%,< 10%,< 10%,< 10%,< 10%,< 10%,< 10%,< 10%,inhibition of growth at 10 µM [21]: < 10%; inhibition of growth at 10 µM [22]: < 10%; inhibition of growth at 10 µM [23]: < 10%; inhibition of growth at 10 µM [24]: < 10%; inhibition of growth at 10 µM [25]: < 10%; inhibition of growth at 10 µM [26]: < 10%; inhibition of growth at 10 µM [27]: < 10%
